Columns and labels:
[1] = system: A549 human lung cancer cells; test: PE-AnnexinV FACS apoptosis in A549 cells; format: cell-based
Summary of the method: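 A549 human lung cancer cells received AZD8055 (1 μM) or DMSO together with increasing doses of test compound for 72 hours. Cells were then collected, stained with PE-AnnexinV and quantified by FACS. Read-out was the percentage of AnnexinV-positive cells, taken as cells actively undergoing apoptosis.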

[2] = system: PC3 human prostate cells stably expressing GFP-LC3; test: GFP-LC3 puncta high-throughput microscopy in PC3 cells; format: cell-based; details: 1 μM for 4 hours, control siRNA cells
Summary of the method: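 GFP-LC3 PC3 cells were used for a focused RNAi screen of kinases. 48 hours after siRNA transfection, cells received 1 μM of the catalytic mTOR inhibitors AZD8055 or INK128 for 4 hours. GFP-LC3 puncta were then imaged, with nuclei counterstained by DAPI. Results were reported as mean puncta number with standard deviation for each siRNA and drug treatment.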

[3] = system: endogenous FAK, AMPK, mTOR, Akt, or Erk signaling; test: immunoblot of endogenous growth pathway signaling in wild-type MEFs; format: cell-based, mouse; details: 10 μM
Summary of the method: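 Wild-type and Ulk1/Ulk2 double-knockout MEFs were given fresh DMEM with 10% FBS containing 1 μM INK128, 1 μM AZD8055 or DMSO, or EBSS starvation medium, with or without 10 μM test compound. Endogenous signaling was assessed by immunoblotting. Endogenous ULK1 activity was monitored with a phospho-specific antibody to Atg13 Ser318.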

A549 cells = test: Cyto-ID autophagy dye imaging in A549 cells; format: cell-based, human; details: 5 μM 6965 for 2 hours, then 4 μM AZD8055 for 24 hours
Summary of the method: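 A549 cells were pretreated with or without test compound (5 μM) for 2 hours, then exposed to the catalytic mTOR inhibitor AZD8055 (4 μM) for 24 hours. Autophagic vacuoles were stained with the Cyto-ID autophagy detection kit and nuclei with DAPI. Read-out was immunofluorescence imaging.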

[4] = system: panel of 456 purified human kinases; test: DiscoveRx KINOMEscan competition-binding assay; details: tested at 10 μM

| SMILES | apoptotic (AnnexinV-positive) cells ([1]; AZD8055 (1 μM) alone, 72 hours) | induction in GFP-LC3 puncta formation [2] | apoptotic (AnnexinV-positive) cells ([1]; 5 μM 6965 in the absence of AZD8055, 72 hours) | effect on endogenous FAK, AMPK, mTOR, Akt, or Erk signaling [3] | effect on AZD8055-induced autophagy (Cyto-ID dye accumulation) (A549 cells) | number of kinases inhibited >95% [4] |
| --- | --- | --- | --- | --- | --- | --- |
| COc1ccc(-c2ccc3c(N4CCOC[C@@H]4C)nc(N4CCOC[C@@H]4C)nc3n2)cc1CO [AZD8055, reference compound] | 7% | 2 fold |  |  |  |  |
| CC(C)n1nc(-c2ccc3oc(N)nc3c2)c2c(N)ncnc21 [INK128] |  | 2 fold |  |  |  |  |
| CNC(=O)c1ccccc1Oc1nc(Nc2cc(OC)c(OC)c(OC)c2)ncc1Br [SBI-0206965] |  |  | 10% | did not impair | strongly suppressed | 10 out of 456 |

Reference: publication PMC4530630 (Molecular cell, 2015)
